Blank lines part the entries; values can stand above or below the compound they belong to. Where a SMILES comes first, the peptide text is derived from it. [ ]: non-standard residue; d: D form. Arg(Me) = CNC(=N)NCCC[C@H](N)C(=O)O; d4Pal = N[C@H](Cc1ccncc1)C(=O)O; azaGly = NNC(=O)O
What was measured:
[1] = Stability of the compound in aqueous solution (JP1) assessed as residual ratio at pH 1.2 up to 2 weeks by HPLC analysis relative to initial level; assay type: physicochemical
How it was run: (§1)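 Peptides in aqueous solution at pH 1.2 (JP1, containing 10% acetonitrile), 3, 5 or 7 were kept in the dark at 37 °C for up to 2 weeks. Peptide remaining was quantified from HPLC peak area, with detection at 230–280 nm. The residual ratio (stability index) was expressed relative to the time-0 amount, taken as 100%.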

[2] = Mean residence time in Sprague-Dawley rat at 1 mg/kg, sc after 24 hrs by LC-MS/MS analysis; assay type: ADME, organism-based; set-up: dose 1 mg/kg, route subcutaneous; details: in vivo
How it was run: (§2)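 Single subcutaneous dose of 1 mg/kg in male Crl:CD(SD) rats, n = 3 per group. Blood was sampled from 5 min to 24 h (5, 10, 15, 30 min; 1, 2, 4, 8, 24 h). Plasma was deproteinized with formic acid/methanol and acetonitrile, and peptide levels were measured by LC-MS. Noncompartmental analysis per animal gave Cmax, Tmax, AUC0-24h, MRT and BA; values are mean ± SD (n = 3).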

[3] = Mean residence time in Sprague-Dawley rat at 1 mg/kg, iv after 24 hrs by LC-MS/MS analysis; assay type: ADME, organism-based; set-up: dose 1 mg/kg, route intravenous; details: in vivo
How it was run: (§3)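 Male Crl:CD(SD) rats (3 per group) got a single intravenous dose of 1 mg/kg. Blood was drawn at 5, 10, 15 and 30 min and at 1, 2, 4, 8 and 24 h. Plasma proteins were removed with 0.2% formic acid/methanol and acetonitrile, and the supernatant was treated with 0.4% formic acid. Peptide was quantified by LC-MS. Noncompartmental parameters were derived per rat, reported as mean ± SD (n = 3).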

[4] = Stability of the compound in aqueous solution assessed as residual ratio at pH 5 up to 1 week by HPLC analysis relative to initial level; assay type: physicochemical; how it was run: as §1
[5] = Stability of the compound in aqueous solution assessed as residual ratio at pH 3 up to 1 week by HPLC analysis relative to initial level; assay type: physicochemical; how it was run: as §1
[6] = AUC (0 to 24 hrs) in Sprague-Dawley rat at 1 mg/kg, sc after 24 hrs by LC-MS/MS analysis; assay type: ADME, organism-based; set-up: time < 24 hr, dose 1 mg/kg, route subcutaneous; details: plasma; how it was run: as §2
[7] = Stability of the compound in aqueous solution assessed as residual ratio at pH 7 up to 1 week by HPLC analysis relative to initial level; assay type: physicochemical; how it was run: as §1
[8] = Total clearance in Sprague-Dawley rat at 1 mg/kg, iv after 24 hrs by LC-MS/MS analysis; assay type: ADME, organism-based; set-up: dose 1 mg/kg, route intravenous; details: in vivo; how it was run: as §3
[9] = Stability of the compound in aqueous solution (JP1) assessed as residual ratio at pH 1.2 up to 1 week by HPLC analysis relative to initial level; assay type: physicochemical; how it was run: as §1
KiSS-1 receptor [10] = biological target: T1, KiSS-1 receptor (Rattus norvegicus, UniProt Q924U1); experiment: Displacement of radioligand from rat KISS1R transfected in CHO cells; assay type: cell-based
T1 sequence (Q924U1 whole entry): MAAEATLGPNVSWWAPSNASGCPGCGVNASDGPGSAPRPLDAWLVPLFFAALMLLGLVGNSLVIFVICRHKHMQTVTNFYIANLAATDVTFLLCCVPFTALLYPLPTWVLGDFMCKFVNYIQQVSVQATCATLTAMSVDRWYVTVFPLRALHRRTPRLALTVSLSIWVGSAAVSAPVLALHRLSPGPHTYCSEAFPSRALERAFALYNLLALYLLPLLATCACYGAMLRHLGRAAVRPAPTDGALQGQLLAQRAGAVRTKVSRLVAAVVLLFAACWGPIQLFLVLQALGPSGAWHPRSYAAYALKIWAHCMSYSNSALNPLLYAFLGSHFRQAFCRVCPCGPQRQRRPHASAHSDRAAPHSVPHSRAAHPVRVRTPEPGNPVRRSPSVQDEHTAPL

KiSS-1 receptor [11] = biological target: T1, KiSS-1 receptor; experiment: Agonist activity at rat KISS1R transfected in CHO cells assessed as intracellular calcium flux after 24 hrs by functional FLIPR assay; assay type: cell-based
[12] = Stability of the compound in aqueous solution assessed as residual ratio at pH 5 up to 2 weeks by HPLC analysis relative to initial level; assay type: physicochemical; how it was run: as §1
KiSS-1 receptor [13] = biological target: T2, KiSS-1 receptor (Homo sapiens, UniProt Q969F8); experiment: Displacement of radioligand from human KISS1R transfected in CHO cells; assay type: cell-based
T2 sequence (Q969F8 whole entry): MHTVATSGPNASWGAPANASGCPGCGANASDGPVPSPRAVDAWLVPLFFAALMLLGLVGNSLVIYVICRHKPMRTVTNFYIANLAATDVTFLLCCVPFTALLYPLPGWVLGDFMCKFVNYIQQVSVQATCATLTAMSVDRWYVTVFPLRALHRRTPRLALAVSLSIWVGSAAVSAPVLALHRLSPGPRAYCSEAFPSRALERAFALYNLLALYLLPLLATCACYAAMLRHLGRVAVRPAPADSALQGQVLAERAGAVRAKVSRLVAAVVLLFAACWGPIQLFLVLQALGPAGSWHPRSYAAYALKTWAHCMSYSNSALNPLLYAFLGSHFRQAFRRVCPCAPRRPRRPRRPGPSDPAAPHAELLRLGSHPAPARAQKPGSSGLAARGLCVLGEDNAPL
How it was run: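 Binding used membrane fractions prepared from CHO cells expressing recombinant human KISS1R.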

Rattus norvegicus [14] = experiment: Testosterone-suppressive activity in Crl:CD(SD) rat assessed as number of animal with plasma testosterone level below the limit of detection at 2 nmol/hr, sc through osmotic pumps measured after 6 days by RIA; assay type: functional
How it was run: (§4)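 Peptide was dissolved in distilled water or 50% DMSO as 0.1–2 mM pump solutions and delivered by ALZET osmotic pumps implanted subcutaneously in the back of 9-week-old male Crl:CD(SD) rats (n = 5) under ether. Controls received distilled-water pumps. After 6 days, rats were decapitated and plasma was recovered with aprotinin/EDTA. Testosterone was measured by RIA, and the number of rats below the detection limit (0.04 ng/mL) was counted.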

Rattus norvegicus [15] = experiment: Testosterone-suppressive activity in Crl:CD(SD) rat assessed as number of animal with plasma testosterone level below the limit of detection at 0.5 nmol/hr, sc through osmotic pumps measured after 6 days by RIA; assay type: functional; how it was run: as §4
[16] = C5min in Sprague-Dawley rat at 1 mg/kg, iv after 5 mins by LC-MS/MS analysis; details: in vivo, read-out: Cmin
KiSS-1 receptor [17] = biological target: T2, KiSS-1 receptor; experiment: Agonist activity at human KISS1R transfected in CHO cells assessed as intracellular calcium flux after 24 hrs by functional FLIPR assay; assay type: cell-based
How it was run: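 CHO cells stably expressing human KISS1R were seeded at 15 000 cells/mL, cultured 24 h, then loaded with fluo-3 for 1 h at 37 °C in HBSS/HEPES (pH 7.4) with probenecid and FBS. Cells were washed in HBSS with 2.5 mM probenecid. Peptides came from 1 mM DMSO stocks diluted in buffer containing probenecid, 0.2% BSA and 0.1% CHAPS. Fluorescence was recorded on FLIPR for 3 min; peak counts over 0–180 s gave agonist activity.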

[18] = Stability of the compound in aqueous solution assessed as residual ratio at pH 7 up to 2 weeks by HPLC analysis relative to initial level; assay type: physicochemical; how it was run: as §1
[19] = AUC (0 to 24 hrs) in Sprague-Dawley rat at 1 mg/kg, iv after 24 hrs by LC-MS/MS analysis; assay type: ADME, organism-based; set-up: time < 24 hr, dose 1 mg/kg, route intravenous; details: plasma; how it was run: as §3
[20] = Stability of the compound in aqueous solution assessed as residual ratio at pH 3 up to 2 weeks by HPLC analysis relative to initial level; assay type: physicochemical; how it was run: as §1
[21] = Cmax in Sprague-Dawley rat at 1 mg/kg, sc after 24 hrs by LC-MS/MS analysis; assay type: ADME, organism-based; set-up: dose 1 mg/kg, route subcutaneous; details: in vivo; how it was run: as §2
[22] = Volume of distribution at steady state in Sprague-Dawley rat at 1 mg/kg, iv after 24 hrs by LC-MS/MS analysis; assay type: ADME, organism-based; set-up: dose 1 mg/kg, route intravenous; details: in vivo, read-out: Vdss; how it was run: as §3
Rattus norvegicus [23] = experiment: Testosterone-suppressive activity in Crl:CD(SD) rat assessed as number of animal with plasma testosterone level below the limit of detection at 0.1 nmol/hr, sc through osmotic pumps measured after 6 days by RIA; assay type: functional; how it was run: as §4
Rattus norvegicus [24] = experiment: Testosterone-suppressive activity in Crl:CD(SD) rat assessed as number of animal with plasma testosterone level below the limit of detection at 0.3 nmol/hr, sc through osmotic pumps measured after 6 days by RIA; assay type: functional; how it was run: as §4
[25] = Tmax in Sprague-Dawley rat at 1 mg/kg, sc after 24 hrs by LC-MS/MS analysis; assay type: ADME, organism-based; set-up: dose 1 mg/kg, route subcutaneous; details: in vivo; how it was run: as §2
Rattus norvegicus [26] = experiment: Testosterone-suppressive activity in Crl:CD(SD) rat assessed as number of animal with plasma testosterone level below the limit of detection at 0.03 mol/hr, sc through osmotic pumps measured after 6 days by RIA; assay type: functional
Rattus norvegicus [27] = experiment: Testosterone-suppressive activity in Crl:CD(SD) rat assessed as number of animal with plasma testosterone level below the limit of detection […], sc through osmotic pumps measured after 6 days by RIA; assay type: functional

remaining at 336 h [1]: 32.8%
MRT [2]: 36.6 min
MRT [3]: 22.8 min
remaining at 168 h [4]: 94.8%
remaining at 168 h [5]: 99.4%
AUC(0-t) at 24 h [6]: 96 ng·h/mL
remaining at 168 h [7]: 54.9%
clearance [8]: 69.9 mL/min/kg
remaining at 168 h [9]: 60.3%
Ki (KiSS-1 receptor [10]): 0.14 nM
EC50 (KiSS-1 receptor [11]): 10 nM
remaining at 336 h [12]: 91.2%
Ki (KiSS-1 receptor [13]): 0.11 nM
concentration at 5 min [16]: 969 ng/mL
EC50 (KiSS-1 receptor [17]): 2.6 nM
remaining at 336 h [18]: 28%
AUC(0-t) at 24 h [19]: 239 ng·h/mL
remaining at 336 h [20]: 100%
Cmax [21]: 145 ng/mL
Vd [22]: 1.58 L/kg
Tmax [25]: 8.4 min
SMILES: CNC(=N)NCCC[C@H](NC(=O)[C@H](CC(C)C)NC(=O)NNC(=O)[C@H](Cc1ccccc1)NC(=O)[C@H](CO)NC(=O)[C@H](CC(N)=O)NC(=O)[C@@H](Cc1ccncc1)NC(=O)[C@H](N)Cc1ccc(O)cc1)C(=O)N[C@@H](Cc1ccccc1)C(N)=O [KISS1-305] (H-[dY][d4Pal]NSF[azaGly]L[Arg(Me)]F-NH2)
Activity (Rattus norvegicus [14]): 100%
Activity (Rattus norvegicus [15]): 60%
Activity (Rattus norvegicus [23]): 0 rats (n = 5)
Activity (Rattus norvegicus [24]): 0%

Ki (KiSS-1 receptor [10]): 0.11 nM
EC50 (KiSS-1 receptor [11]): 3.7 nM
EC50 (KiSS-1 receptor [17]): 0.8 nM
SMILES: CCCC(=O)N[C@H](Cc1ccc(O)cc1)C(=O)N[C@H](Cc1c[nH]c2ccccc12)C(=O)N[C@@H](CC(N)=O)C(=O)N[C@H](C(=O)N[C@@H](Cc1ccccc1)C(=O)NNC(=O)N[C@@H](CC(C)C)C(=O)N[C@@H](CCCNC(=N)NC)C(=O)N[C@@H](Cc1c[nH]c2ccccc12)C(N)=O)[C@@H](C)O
Activity (Rattus norvegicus [26]): 0%
Activity (Rattus norvegicus [23]): 3 rats (n = 5)

EC50 (KiSS-1 receptor [11]): 1.1 nM
Ki (KiSS-1 receptor [13]): 0.039 nM
EC50 (KiSS-1 receptor [17]): 0.3 nM
SMILES: CNC(=N)NCCC[C@H](NC(=O)[C@H](CC(C)C)NC(=O)NNC(=O)[C@H](Cc1ccccc1)NC(=O)[C@@H](NC(=O)[C@H](CC(N)=O)NC(=O)[C@@H](Cc1c[nH]c2ccccc12)NC(=O)CCc1ccc(O)cc1)[C@@H](C)O)C(=O)N[C@@H](Cc1c[nH]c2ccccc12)C(N)=O
Activity (Rattus norvegicus [27]): 0 animals
Activity (Rattus norvegicus [23]): 100%

— ChEMBL document CHEMBL3352485 (J Med Chem, 2014)
